The source made the active and inactive calls. The rule behind the calls is not given here.
Tests used:
[1] = biological target: T1, D(2) dopamine receptor (Homo sapiens, UniProt P14416); assay: Binding affinity to human D2S receptor
[2] = species: Mustela putorius furo; assay: Induction of emesis in ferret; format: functional, organism-based
[3] = species: Mustela putorius furo; assay: Induction of nausea in ferret; format: functional, organism-based
[4] = biological target: T2, D(4) dopamine receptor (Rattus norvegicus, UniProt P30729); assay: Agonist activity at rat D4 receptor in HEK293 cells coexpressing G-alpha-qo5 by FLIPR; format: functional, cell-based
T2 sequence (P30729 whole entry): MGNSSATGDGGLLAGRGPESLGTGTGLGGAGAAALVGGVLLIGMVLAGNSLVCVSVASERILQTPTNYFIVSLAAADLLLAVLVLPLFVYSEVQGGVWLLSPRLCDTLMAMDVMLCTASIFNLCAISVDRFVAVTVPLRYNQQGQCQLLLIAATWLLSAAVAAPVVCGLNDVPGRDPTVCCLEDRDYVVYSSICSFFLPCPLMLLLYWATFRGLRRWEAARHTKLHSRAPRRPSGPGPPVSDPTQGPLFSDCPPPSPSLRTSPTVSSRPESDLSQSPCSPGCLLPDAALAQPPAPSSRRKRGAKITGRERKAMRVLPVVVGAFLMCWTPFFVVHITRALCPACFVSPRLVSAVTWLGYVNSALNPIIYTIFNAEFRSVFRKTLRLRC

[5] = Agonist activity at ferret D4 receptor in HEK293 cells coexpressing G-alpha-qo5 by FLIPR relative to dopamine; format: functional, Mustela putorius furo
[6] = biological target: T3, D(4) dopamine receptor (Rattus norvegicus) (UniProt P30729); assay: Agonist activity at rat D4 receptor in HEK293 cells co-expressing Galphaqo5 by FLIPR relative to dopamine; format: functional, cell-based
T3 sequence (whole entry): T2 sequence (P30729 whole entry)

[7] = biological target: T1, D(2) dopamine receptor; assay: Displacement of [125I]7-OH-PIPAT from human D2L receptor expressed in HEK293 cell membrane; format: cell membranes
[8] = biological target: T4, D(4) dopamine receptor (Homo sapiens, UniProt P21917); assay: Displacement of [3H]A369508 from human D4 receptor expressed in HEK293 cell membrane; format: cell membranes
T4 sequence (P21917 whole entry): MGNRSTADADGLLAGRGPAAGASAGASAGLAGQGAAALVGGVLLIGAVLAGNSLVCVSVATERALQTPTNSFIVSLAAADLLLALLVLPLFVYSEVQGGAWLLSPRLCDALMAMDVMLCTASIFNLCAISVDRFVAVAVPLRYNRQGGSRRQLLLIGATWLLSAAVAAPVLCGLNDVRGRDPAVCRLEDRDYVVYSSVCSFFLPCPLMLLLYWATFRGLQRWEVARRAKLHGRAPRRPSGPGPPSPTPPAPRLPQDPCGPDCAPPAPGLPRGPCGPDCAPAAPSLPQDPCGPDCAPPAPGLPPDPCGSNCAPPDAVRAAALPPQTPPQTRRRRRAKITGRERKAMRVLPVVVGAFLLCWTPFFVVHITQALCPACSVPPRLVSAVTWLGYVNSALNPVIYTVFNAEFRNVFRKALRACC

[9] = biological target: Phosphodiesterase 1 (Homo sapiens) (UniProt P54750+Q01064+Q14123); assay: Activity at PDE1 at 10 uM; format: protein assay
Summary of the method: (§1)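 Broad selectivity panel (over 70 receptors, ion channels and neuronal receptors, PDE1-6 included) run at a single 10 µM concentration.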

[10] = biological target: Phosphodiesterase 3 (Homo sapiens) (UniProt Q14432+Q13370); assay: Activity at PDE3 at 10 uM; format: protein assay; summary of the method: as §1
[11] = biological target: Phosphodiesterase 6 (Homo sapiens) (UniProt Q13956+P18545+P35913+O43924+P16499+P51160); assay: Activity at PDE6 at 10 uM; format: protein assay; summary of the method: as §1
[12] = system: Rattus norvegicus; assay: Proerectile activity in rat measured as incidence of penile erection at 0.1 umol/kg, sc; format: functional
Summary of the method: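 Conscious male rats were given a single subcutaneous injection and observed for penile erections over the following 60 min. The read-out was the incidence of erections, expressed as % of animals ± SEM (n = 12–32 animals per group), with significance tested against controls. The value is the maximal incidence at the maximally effective dose.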

[13] = Half life in monkey at 1 mg/kg, po; format: ADME, organism-based, Macaca mulatta; design: dose 1 mg/kg, route oral; details: rhesus monkey, in vivo
Summary of the method: (§2)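 Single 1 mg/kg dose given iv, sc or orally to Sprague-Dawley rats, dogs and monkeys; plasma concentrations followed over time (mean ± SEM, n = 3). Cmax, AUC, half-life, clearance and bioavailability calculated from the curves.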

[14] = Cmax in rat at 1 mg/kg, sc; format: ADME, organism-based; design: dose 1 mg/kg, route subcutaneous; details: in vivo; summary of the method: as §2
[15] = Bioavailability in rat at 1 mg/kg, po; format: ADME, organism-based; details: in vivo; summary of the method: as §2
[16] = Bioavailability in dog at 1 mg/kg, po; format: ADME, organism-based, Canis lupus familiaris; details: in vivo; summary of the method: as §2
[17] = Bioavailability in monkey at 1 mg/kg, po; format: ADME, organism-based, Macaca mulatta; details: rhesus monkey, in vivo; summary of the method: as §2
[18] = Half life in rat at 1 mg/kg, sc; format: ADME, organism-based; design: dose 1 mg/kg, route subcutaneous; details: in vivo; summary of the method: as §2
[19] = Half life in rat at 1 mg/kg, po; format: ADME, organism-based; design: dose 1 mg/kg, route oral; details: in vivo; summary of the method: as §2
[20] = Half life in dog at 1 mg/kg, po; format: ADME, organism-based, Canis lupus familiaris; design: dose 1 mg/kg, route oral; details: in vivo; summary of the method: as §2
[21] = Cmax in dog at 1 mg/kg, po; format: ADME, organism-based, Canis lupus familiaris; design: dose 1 mg/kg, route oral; details: in vivo; summary of the method: as §2
[22] = Cmax in monkey at 1 mg/kg, po; format: ADME, organism-based, Macaca mulatta; design: dose 1 mg/kg, route oral; details: rhesus monkey, in vivo; summary of the method: as §2
[23] = AUC in rat at 1 mg/kg, po; format: ADME, organism-based; design: dose 1 mg/kg, route oral; details: plasma; summary of the method: as §2
[24] = AUC in dog at 1 mg/kg, po; format: ADME, organism-based, Canis lupus familiaris; design: dose 1 mg/kg, route oral; details: plasma; summary of the method: as §2
[25] = Plasma clearance in iv dosed rat; format: ADME, organism-based; summary of the method: as §2
[26] = Plasma clearance in iv dosed dog; format: ADME, organism-based, Canis lupus familiaris; summary of the method: as §2
[27] = biological target: T5, hERG (Homo sapiens, UniProt Q12809); assay: Blockade of current at hERG expressed in HEK293 cells at 3 ug/mL; format: cell-based; details: HEK293 cells that express hERG
T5 sequence (Q12809 whole entry): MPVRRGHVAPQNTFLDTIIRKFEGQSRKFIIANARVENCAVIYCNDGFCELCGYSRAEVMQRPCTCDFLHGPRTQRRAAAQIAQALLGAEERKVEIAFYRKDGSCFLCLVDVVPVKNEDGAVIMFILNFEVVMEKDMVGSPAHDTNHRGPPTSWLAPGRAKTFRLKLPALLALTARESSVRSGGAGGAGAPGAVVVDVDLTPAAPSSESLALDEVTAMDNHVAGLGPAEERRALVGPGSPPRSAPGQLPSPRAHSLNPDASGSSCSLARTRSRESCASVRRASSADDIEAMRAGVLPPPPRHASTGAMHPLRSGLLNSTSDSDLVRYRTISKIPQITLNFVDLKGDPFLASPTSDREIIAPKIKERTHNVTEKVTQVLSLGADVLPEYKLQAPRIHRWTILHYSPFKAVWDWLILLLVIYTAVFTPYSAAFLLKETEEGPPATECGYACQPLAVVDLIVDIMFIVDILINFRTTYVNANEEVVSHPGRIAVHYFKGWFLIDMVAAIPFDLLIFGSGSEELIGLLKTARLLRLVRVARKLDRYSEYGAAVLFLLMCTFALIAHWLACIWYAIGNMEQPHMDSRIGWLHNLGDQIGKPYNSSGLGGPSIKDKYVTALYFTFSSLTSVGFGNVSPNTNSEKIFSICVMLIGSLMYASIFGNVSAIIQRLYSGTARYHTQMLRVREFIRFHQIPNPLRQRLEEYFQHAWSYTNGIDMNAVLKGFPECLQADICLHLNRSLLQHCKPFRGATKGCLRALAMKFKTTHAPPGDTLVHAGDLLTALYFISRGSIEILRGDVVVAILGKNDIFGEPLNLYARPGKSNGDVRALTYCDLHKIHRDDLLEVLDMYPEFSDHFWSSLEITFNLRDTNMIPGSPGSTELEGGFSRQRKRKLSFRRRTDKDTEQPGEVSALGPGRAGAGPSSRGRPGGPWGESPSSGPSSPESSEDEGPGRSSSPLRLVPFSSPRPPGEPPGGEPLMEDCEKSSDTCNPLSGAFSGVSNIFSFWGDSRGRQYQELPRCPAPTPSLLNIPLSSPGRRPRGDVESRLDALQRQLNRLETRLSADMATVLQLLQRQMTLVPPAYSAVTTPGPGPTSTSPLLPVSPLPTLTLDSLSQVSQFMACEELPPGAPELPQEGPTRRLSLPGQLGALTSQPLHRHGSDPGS
Summary of the method: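 hERG stably expressed in HEK293 cells; whole-cell voltage clamp. Pipette: K aspartate/KCl/EGTA/MgATP, pH 7.3. Bath: NaCl-based HEPES, pH 7.4. Compound dissolved in DMSO (≤0.1%), one concentration per cell. Steps to -25 to +50 mV for 3 s, then -50 mV for 4 s, from -80 mV every 15 s; tail current measured against DMSO vehicle.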

[28] = biological target: T5, hERG; assay: Blockade of current at hERG expressed in HEK293 cells at 1 ug/mL; format: cell-based; details: HEK293 cells that express hERG
Summary of the method: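 hERG stably expressed in HEK 293 cells (MEM with 10% FBS, G418), whole-cell voltage clamp. Pipette: K aspartate/KCl/EGTA/MgATP, pH 7.3. Bath: NaCl-based HEPES, pH 7.4. Compound dissolved in DMSO and diluted in bath (DMSO ≤0.1%), one concentration per cell. Steps to -25, 0, 25, 50 mV for 3 s, then -50 mV for 4 s, from -80 mV every 15 s.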

[29] = Effect on canine cardiac Purkinje fiber repolarization measured as prolongation of action potential duration at 3 ug/mL; format: functional, Canis lupus familiaris
Summary of the method: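 Canine Purkinje fibers impaled with 3 M KCl microelectrodes. Fibers accepted with resting potential below -80 mV and APD 300-500 ms. Paced at BCL 2 s, then 800 and 400 ms. Two ascending concentrations applied, each after 25 min equilibration. APD90 measured at all three rates.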

[30] = system: D(2) dopamine receptor (Mustela putorius furo); assay: Agonist activity at ferret D2 receptor in HEK293 cells coexpressing Galphaqo5 by FLIPR relative to dopamine upto 10 uM

T1 sequence (P14416 whole entry): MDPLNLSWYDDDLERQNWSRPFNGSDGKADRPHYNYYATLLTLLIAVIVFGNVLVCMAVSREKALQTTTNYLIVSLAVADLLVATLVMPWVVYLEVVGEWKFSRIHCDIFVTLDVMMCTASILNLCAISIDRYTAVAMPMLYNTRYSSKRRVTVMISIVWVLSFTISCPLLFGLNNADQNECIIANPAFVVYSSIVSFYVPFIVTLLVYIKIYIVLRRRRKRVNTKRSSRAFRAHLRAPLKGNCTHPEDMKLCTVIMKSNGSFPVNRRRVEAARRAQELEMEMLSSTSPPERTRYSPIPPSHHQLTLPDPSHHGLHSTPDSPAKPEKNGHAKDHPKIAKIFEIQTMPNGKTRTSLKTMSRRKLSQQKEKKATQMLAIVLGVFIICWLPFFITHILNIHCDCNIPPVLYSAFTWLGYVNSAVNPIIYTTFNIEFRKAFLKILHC

Cc1cccc(C(=O)NCN2CCC(c3cccc[n+]3[O-])CC2)c1
Ki [1]: > 10000 nM | Activity [2]: inactive | Activity [3]: inactive | EC50 [4]: 93 nM | Efficacy [5]: 76% | Efficacy [6]: 78% | Ki [7]: > 10000 nM | Ki [8]: 1440 nM | Activity [9]: inactive | Activity [10]: inactive | Activity [11]: inactive | Activity [12]: 75% | half-life [13]: 2 h | Cmax [14]: 465 ng/mL | bioavailability [15]: 68% | bioavailability [16]: 85% | bioavailability [17]: 91% | half-life [18]: 1.2 h | half-life [19]: 1.8 h | half-life [20]: 2.1 h | Cmax [21]: 1420 ng/mL | Cmax [22]: 660 ng/mL | AUC [23]: 922 ng·h/mL | AUC [24]: 4280 ng·h/mL | clearance [25]: 12.3 mL/min/kg | clearance [26]: 3.33 mL/min/kg | inhibition at 3 ug/mL [27]: 14.5% | inhibition at 1 ug/mL [28]: 14.4% | Activity [29]: 4.3% | Activity [30]: inactive

— ChEMBL document CHEMBL1137302 (J Med Chem, 2006)
